From ChEMBL document CHEMBL1138465, “N-aryl-oxazolidin-2-imine muscle selective androgen receptor modulators enhance potency through pharmacophore reorientation” (J Med Chem, 2009)
pEC50, pKi: −log10 of the molar value. Converted amounts (≈) assume the structure as drawn.

What was measured:
Androgen receptor [1] = target: T1, Androgen receptor (Homo sapiens, UniProt P10275); assay: Displacement of [3H[DHT from androgen receptor endogenously expressed in human MDA-MB-453 cells; assay type: cell-based
T1 sequence (P10275 whole entry): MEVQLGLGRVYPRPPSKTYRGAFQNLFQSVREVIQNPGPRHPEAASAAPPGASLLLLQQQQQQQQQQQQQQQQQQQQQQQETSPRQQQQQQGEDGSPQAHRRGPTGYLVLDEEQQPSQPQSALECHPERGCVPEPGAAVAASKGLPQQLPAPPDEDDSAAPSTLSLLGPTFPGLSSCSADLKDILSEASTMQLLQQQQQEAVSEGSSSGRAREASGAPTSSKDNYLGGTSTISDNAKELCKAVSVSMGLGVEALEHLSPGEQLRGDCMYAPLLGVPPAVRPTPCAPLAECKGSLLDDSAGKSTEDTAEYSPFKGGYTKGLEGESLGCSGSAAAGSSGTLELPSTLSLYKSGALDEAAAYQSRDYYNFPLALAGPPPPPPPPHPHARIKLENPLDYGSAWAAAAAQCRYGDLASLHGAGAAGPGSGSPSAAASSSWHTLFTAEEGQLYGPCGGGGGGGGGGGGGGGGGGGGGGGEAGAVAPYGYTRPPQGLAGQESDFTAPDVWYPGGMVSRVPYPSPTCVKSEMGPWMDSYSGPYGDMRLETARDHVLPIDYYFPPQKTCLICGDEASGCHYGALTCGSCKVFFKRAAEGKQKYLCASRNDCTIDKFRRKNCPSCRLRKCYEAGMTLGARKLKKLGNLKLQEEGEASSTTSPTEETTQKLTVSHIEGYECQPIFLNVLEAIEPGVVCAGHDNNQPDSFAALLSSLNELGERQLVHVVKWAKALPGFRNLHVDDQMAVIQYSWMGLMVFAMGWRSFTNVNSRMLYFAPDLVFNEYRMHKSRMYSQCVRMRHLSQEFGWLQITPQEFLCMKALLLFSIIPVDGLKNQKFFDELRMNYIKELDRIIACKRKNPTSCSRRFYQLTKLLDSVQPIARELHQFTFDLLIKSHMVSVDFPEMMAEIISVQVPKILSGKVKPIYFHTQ

Androgen receptor [2] = target: T2, Androgen receptor (Rattus norvegicus, UniProt P15207); assay: […] at rat AR expressed in mouse skeletal muscle C2C12 cells assessed as transcriptional activation after 24 hrs by androgen-specific response element driven luciferase reporter gene assay; assay type: functional, cell-based
T2 sequence (P15207 whole entry): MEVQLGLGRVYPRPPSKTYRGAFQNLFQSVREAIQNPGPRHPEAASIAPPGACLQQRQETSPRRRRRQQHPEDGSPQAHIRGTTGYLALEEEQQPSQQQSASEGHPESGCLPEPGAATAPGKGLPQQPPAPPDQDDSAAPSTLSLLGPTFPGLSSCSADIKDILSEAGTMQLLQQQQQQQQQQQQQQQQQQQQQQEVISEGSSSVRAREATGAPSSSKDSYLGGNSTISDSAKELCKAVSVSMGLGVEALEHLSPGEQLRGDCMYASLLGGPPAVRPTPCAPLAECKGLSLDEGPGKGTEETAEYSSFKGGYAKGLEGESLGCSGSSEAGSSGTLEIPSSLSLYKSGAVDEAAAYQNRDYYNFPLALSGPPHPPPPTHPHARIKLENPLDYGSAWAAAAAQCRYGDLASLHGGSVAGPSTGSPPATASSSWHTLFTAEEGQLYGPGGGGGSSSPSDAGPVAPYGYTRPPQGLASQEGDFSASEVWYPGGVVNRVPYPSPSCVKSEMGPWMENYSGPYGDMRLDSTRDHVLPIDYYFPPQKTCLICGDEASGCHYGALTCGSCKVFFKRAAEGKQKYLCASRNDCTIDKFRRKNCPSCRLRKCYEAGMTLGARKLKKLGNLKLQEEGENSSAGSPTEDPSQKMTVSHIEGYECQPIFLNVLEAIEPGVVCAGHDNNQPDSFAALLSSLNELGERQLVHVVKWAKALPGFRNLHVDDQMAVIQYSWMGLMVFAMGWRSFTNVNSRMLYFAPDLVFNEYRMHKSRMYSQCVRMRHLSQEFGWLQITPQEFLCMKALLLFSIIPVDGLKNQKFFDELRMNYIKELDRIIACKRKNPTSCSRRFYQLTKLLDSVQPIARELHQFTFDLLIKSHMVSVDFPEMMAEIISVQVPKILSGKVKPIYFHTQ

Androgen receptor [3] = target: T2, Androgen receptor; assay: Agonist activity at rat androgen receptor expressed in mouse skeletal muscle C2C12 cells assessed as transcriptional activation after 24 hrs by androgen-specific response element driven luciferase reporter gene assay; assay type: functional, cell-based
Androgen receptor [4] = target: T2, Androgen receptor; assay: Intrinsic activity at rat androgen receptor expressed in mouse skeletal muscle C2C12 cells assessed as transcriptional activation after 24 hrs by androgen-specific response element driven luciferase reporter gene assay relative to control; assay type: cell-based
Rattus norvegicus [5] = assay: Anabolic activity in castrated male Harlan Sprague-Dawley rat assessed as intact growth of prostate at 0.01 mg/kg, po after 14 days; assay type: functional, Prostate gland
Rattus norvegicus [6] = assay: Anabolic activity in castrated male Harlan Sprague-Dawley rat assessed as intact growth of Levator ani muscle at 0.001 mg/kg, po after 14 days; assay type: functional
Rattus norvegicus [7] = assay: Anabolic activity in po dosed castrated male Harlan Sprague-Dawley rat assessed as intact growth of Levator ani muscle after 14 days; assay type: functional; conditions: 336 h
Rattus norvegicus [8] = assay: Anabolic activity in castrated male Harlan Sprague-Dawley rat assessed as intact growth of Levator ani muscle at 0.01 mg/kg, po after 14 days; assay type: functional
Rattus norvegicus [9] = assay: Anabolic activity in sc dosed castrated male Harlan Sprague-Dawley rat assessed as intact growth of Levator ani muscle after 14 days; assay type: functional; conditions: 336 h
Rattus norvegicus [10] = assay: Anabolic activity in castrated male Harlan Sprague-Dawley rat assessed as intact growth of prostate at 0.00001 mg/kg, po after 14 days; assay type: functional, Prostate gland; conditions: dose 1e-05 mg/kg
Rattus norvegicus [11] = assay: Anabolic activity in castrated male Harlan Sprague-Dawley rat assessed as intact growth of Levator ani muscle at 0.00001 mg/kg, po after 14 days; assay type: functional; conditions: dose 1e-05 mg/kg
Rattus norvegicus [12] = assay: Anabolic activity in castrated male Harlan Sprague-Dawley rat assessed as intact growth of prostate at 0.1 mg/kg, po after 14 days; assay type: functional, Prostate gland
Rattus norvegicus [13] = assay: Anabolic activity in castrated male Harlan Sprague-Dawley rat assessed as intact growth of prostate at 0.0001 mg/kg, po after 14 days; assay type: functional, Prostate gland
Rattus norvegicus [14] = assay: Anabolic activity in castrated male Harlan Sprague-Dawley rat assessed as intact growth of prostate at 0.001 mg/kg, po after 14 days; assay type: functional, Prostate gland
Rattus norvegicus [15] = assay: Anabolic activity in castrated male Harlan Sprague-Dawley rat assessed as intact growth of Levator ani muscle at 0.0001 mg/kg, po after 14 days; assay type: functional
Rattus norvegicus [16] = assay: Anabolic activity in castrated male Harlan Sprague-Dawley rat assessed as intact growth of prostate at 0.03 mg/kg, po after 14 days; assay type: functional, Prostate gland
Rattus norvegicus [17] = assay: Anabolic activity in castrated male Harlan Sprague-Dawley rat assessed as intact growth of Levator ani muscle at 0.3 mg/kg, po after 14 days; assay type: functional
Rattus norvegicus [18] = assay: Anabolic activity in castrated male Harlan Sprague-Dawley rat assessed as intact growth of prostate at 0.3 mg/kg, po after 14 days; assay type: functional, Prostate gland
Rattus norvegicus [19] = assay: Anabolic activity in po dosed castrated male Harlan Sprague-Dawley rat assessed as intact growth of prostate after 14 days; assay type: functional; conditions: Prostate gland, 336 h
[20] = Chemical stability in 0.1N HCl assessed as drug remaining after 24 hrs; assay type: physicochemical; conditions: read-out: Stability
Procedure, shortened: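 Compound held in solution in 0.1 N HCl at 37 °C for 24 h, used as a model of gut pH; the percentage of intact compound remaining at 24 h was the read-out.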

Rattus norvegicus [21] = assay: Anabolic activity in castrated male Harlan Sprague-Dawley rat assessed as intact growth of Levator ani muscle at 0.1 mg/kg, po after 14 days; assay type: functional
Rattus norvegicus [22] = assay: Anabolic activity in castrated male Harlan Sprague-Dawley rat assessed as intact growth of Levator ani muscle at 0.03 mg/kg, po after 14 days; assay type: functional
Rattus norvegicus [23] = assay: Anabolic activity in sc dosed castrated male Harlan Sprague-Dawley rat assessed as intact growth of prostate after 14 days; assay type: functional; conditions: Prostate gland, 336 h
[24] = AUC in rat at 5 mg/kg, po; assay type: ADME, organism-based; design: dose 5 mg/kg, route oral; conditions: plasma
[25] = Aqueous solubility of the compound; assay type: physicochemical

With `Cc1c(/N=C2\NC[C@@H]3[C@H](O)CCN23)ccc(C#N)c1Cl` the pKi (Androgen receptor [1]) was 8.00 and the pEC50 (Androgen receptor [2]) was 5.74.
`Cc1c(/N=C2\OC(C(C)C)[C@@H]3[C@H](O)CCN23)ccc(C#N)c1Cl` (single isomer, unassigned) showed a pKi (Androgen receptor [1]) of 9.15 and a pEC50 (Androgen receptor [3]) of 8.43.
`Cc1c(N2C[C@@H]3[C@H](O)CCN3C2=O)ccc(C#N)c1Cl` showed a pKi (Androgen receptor [1]) of 8.22 and a pEC50 (Androgen receptor [3]) of 8.19.
Compound `CC[C@H]1[C@@H]2[C@@H](O)CCN2C(=O)N1c1ccc(C#N)c(Cl)c1C` has a pEC50 (Androgen receptor [3]) of 8.74.
`Cc1c(/N=C2\O[C@H](C(F)(F)F)[C@@H]3[C@H](O)CCN23)ccc(C#N)c1Cl` gave a pKi (Androgen receptor [1]) of 8.64 and a pEC50 (Androgen receptor [3]) of 8.96.
`Cc1c(N2C(NC#N)N3CC[C@H](O)[C@H]3[C@@H]2C)ccc(C#N)c1Cl` (stereo partly specified) showed a pKi (Androgen receptor [1]) of 7.77 and a pEC50 (Androgen receptor [3]) of 5.96.
In the case of `Cc1c(/N=C2\N(C(N)=O)C[C@@H]3[C@H](O)CCN23)ccc(C#N)c1Cl`, the EC50 (Androgen receptor [4]) was “Active” and the pKi (Androgen receptor [1]) was 7.72.
Compound `Cc1c(/N=C2\O[C@@H](C(F)(F)F)[C@@H]3[C@@H](O)CCN23)ccc(C#N)c1Cl` has an Activity (Rattus norvegicus [5]) of 38.8%, an Activity (Rattus norvegicus [6]) of 59% and an ED50 (Rattus norvegicus [7]) of 0.0009 mg/kg. For the same compound, the Activity (Rattus norvegicus [8]) was 109.3%, the ED50 (Rattus norvegicus [9]) was 0.21 mg/kg and the Activity (Rattus norvegicus [10]) was 2.6%. For the same compound, the pKi (Androgen receptor [1]) was 9.52, the Activity (Rattus norvegicus [11]) was 21% and the Activity (Rattus norvegicus [12]) was 103%. For the same compound, the Activity (Rattus norvegicus [13]) was 3.6%, the Activity (Rattus norvegicus [14]) was 9.5% and the Activity (Rattus norvegicus [15]) was 25%. The Activity (Rattus norvegicus [16]) was 72.9%, the Activity (Rattus norvegicus [17]) was 103.9% and the Activity (Rattus norvegicus [18]) was 104.5%. For the same compound, the ED50 (Rattus norvegicus [19]) was 0.0143 mg/kg, the remaining at 24 h [20] was 0.41% and the Activity (Rattus norvegicus [21]) was 100.5%. It also gave a pEC50 (Androgen receptor [3]) of 9.70, an Activity (Rattus norvegicus [22]) of 103.5% and an ED50 (Rattus norvegicus [23]) of 0.42 mg/kg. For the same compound, the AUC [24] was 5.8 µM·h.
`Cc1c(/N=C2\OC[C@@H]3[C@@H](O)CCN23)ccc(C#N)c1Cl` showed a pKi (Androgen receptor [1]) of 9.52 and a pEC50 (Androgen receptor [3]) of 7.85.
Compound `Cc1c(/N=C2\O[C@H](C(F)(F)F)[C@@H]3[C@@H](O)CCN23)ccc(C#N)c1Cl` has a pKi (Androgen receptor [1]) of 9.70 and a pEC50 (Androgen receptor [3]) of 7.72.
In the case of `Cc1c(N2C(=O)[C@@H]3[C@H](O)CCN3C2=O)ccc(C#N)c1Cl`, the solubility [25] was 19 µg/mL (≈ 62.1 µM).
Compound `Cc1c(/N=C2\OC[C@@H]3[C@H](O)CCN23)ccc(C#N)c1Cl` has a pKi (Androgen receptor [1]) of 9.10 and a pEC50 (Androgen receptor [3]) of 8.32.
Compound `Cc1c(/N=C2\O[C@@H](C(F)(F)F)[C@@H]3[C@H](O)CCN23)ccc(C#N)c1Cl` has a pKi (Androgen receptor [1]) of 9.52 and a pEC50 (Androgen receptor [3]) of 8.85.
`Cc1c(/N=C2\N(C)C[C@@H]3[C@H](O)CCN23)ccc(C#N)c1Cl` gave a pKi (Androgen receptor [1]) of 8.72 and a pEC50 (Androgen receptor [3]) of 7.36.
